Laboratory results taken from PubChem BioAssay.
Results filed as inconclusive are left out.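 How the source made its calls, unless noted: active means viability increase at or above a cutoff of the median across tested compounds plus 3 SD (cut at about 8.5% in these data, passing the limit was not always enough); inconclusive means some gains above the cutoff, reason not given; inactive means the rest.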

Experiments:
[1] = OD615 S. cerevisiae growth inhibition, permissive medium, pilot counter-assay, permissive growth control for S. cerevisiae lifespan shortening project (AID 705;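 active means growth inhibition above 25% in both replicates, a cutoff set 3 SD above the mean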); settings: OD615, 24 h, at 10 µM, hits give high values
Outline: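 System: engineered DeaD yeast; Medium: permissive raffinose/galactose medium; Compound dosing: 10 µM single dose, 0.25% DMSO; Incubation: 4 h cell pre-growth, 24 h exposure at 30 °C; Technique: OD at 615 nm; Evaluation: growth inhibition from lowered OD615 after 24 h.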

[2] = Restrictive medium S. cerevisiae growth inhibition, OD615, pilot screen of yeast lifespan reduction project, restrictive growth control (AID 706;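 active means growth inhibition above a set limit, 3 SD over mean compound inhibition, in both replicates, cut at about 43% in these data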;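 further: modified DeaD lifespan yeast strain shifted to restrictive glucose medium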); settings: OD615, 48 h, at 10 µM, hits give high values
Outline: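 Material: modified S. cerevisiae; buffer or medium: CSMM-D glucose medium; doses: one concentration, 10 µM final, 0.25% DMSO; incubation: 48 h compound exposure at 30 °C; detection: optical density at 615 nm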

[3] = viability gain of MRP-1-high H69AR cells under doxorubicin, pilot screen, MRP-1 activator project, CellTiter-Glo, duplicate (AID 807); settings: H69AR viability with doxorubicin, CellTiter-Glo luminescence; at 10 µM; hits give high values;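 further: compound pretreatment 18-22 h then 72 h combined with doxorubicin; 0% = doxorubicin alone and 100% = vehicle without doxorubicin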
[4] = growth suppression of beta-catenin knockout HCT116, pilot screen, human colon tumor cells (AID 823;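 active means cell viability at or below a set limit in both duplicate runs, the limit being the all-compound median minus 4 SD, cut at about 23% in these data, passing the limit was not always enough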;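 further: 0% = wells killed by 20 µM Hyamine and 100% = untreated DMSO cell wells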); settings: CellTiter-Glo, 60 h, at 10 µM, hits give low values
[5] = growth suppression of PTEN-deleted HCT116, pilot screen, cell-based, HCT116 clonal line, CellTiter-Glo (AID 824;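 active means viability at or below 27.92% in each of two runs, the all-compound median minus 4 SD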;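 further: 0% = 20 µM Hyamine control and 100% = vehicle cell control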); settings: 60 h, at 10 µM, hits give low values
[6] = inhibitors of the yeast RAM network, pilot screen, dse1pr::URA3 reporter, 5-FOA selection (AID 869;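 active means inhibition over a set limit, the all-compound mean plus 3 SD, in both replicate runs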;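 further: 0% = DMSO wells with no growth and 100% = 10 µM 1-NA-PP1 with full growth; RAM network block rescues cells from 5-FOA so hits raise OD615 growth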); settings: S. cerevisiae dse1pr::URA3 5-FOA growth, OD615, 2 d; at 10 µM; hits give high values; strain carries analog-sensitive mutant Cbk1 kinase
[7] = RAM signaling pathway blockade in yeast – S. cerevisiae, Pdr1DBD-CYC8 efflux-inhibited sensitized strain, primary screen (AID 1298;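 active means RAM network inhibition above 8.4% in each of two replicates, 3 SD over the compound average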;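 further: 0% = DMSO untreated cells without growth and 100% = 10 µM 1-NA-PP1 full growth; higher means more yeast growth rescued from 5-FOA killing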); settings: S. cerevisiae cbk1-as DSE1-URA3 strain, 5-FOA growth OD615, 2 d; at 50 µM; hits give high values

COc1ccc(N2CCN(Cc3nc4c(c(=O)n(C)c(=O)n4C)n3Cc3cccc(C)c3)CC2)cc1
inactive: growth inhibition [1] -11.5% | growth inhibition [2] -24.2% | viability increase [3] -3.88% | viability [4] 80.1% | viability [5] 75.2% | inhibition [6] -0.7% | RAM network inhibition [7] 8.85%

COC(=O)c1ccccc1Nc1cc(C)nc2nc(C)nn12
inactive: growth inhibition [1] -5.25% | growth inhibition [2] 0.455% | viability increase [3] -3.74% | viability [4] 105% | viability [5] 115% | inhibition [6] -0.315% | RAM network inhibition [7] 1.72%

CCOC(=O)CNC(=O)CSc1nnc(Cn2c(=O)sc3ccccc32)n1C
inactive: growth inhibition [1] -6.96% | growth inhibition [2] 6.85% | viability increase [3] -1.45% | viability [4] 108% | viability [5] 98% | inhibition [6] 0.83% | RAM network inhibition [7] 3.34%

CC(=O)c1cccc(NC(=O)Cn2cc3c(n2)CCCC3)c1
inactive: growth inhibition [1] -3.74% | growth inhibition [2] -0.095% | viability increase [3] -3.04% | viability [4] 97.5% | viability [5] 96.7% | inhibition [6] 0.1% | RAM network inhibition [7] 2.14%

O=C(c1cc(-c2ccccc2O)on1)N1CCCC1
inactive: growth inhibition [1] -4.15% | growth inhibition [2] -3.9% | viability increase [3] -4.17% | viability [4] 105% | viability [5] 90.7% | inhibition [6] 3.37% | RAM network inhibition [7] 6.42%

CCOc1cc2[nH]c(=O)n(Cc3ccc(C(=O)NCCOC)cc3)c(=O)c2cc1OCC
inactive: growth inhibition [1] -16.2% | growth inhibition [2] -6.54% | viability increase [3] -1.54% | viability [4] 97.8% | viability [5] 95.2% | inhibition [6] 0.03% | RAM network inhibition [7] 6.22%

CCOC(=O)C1CCN(C(=O)c2cc3c(-c4ccc(OC)c(OC)c4)nn(C)c3s2)CC1
inactive: growth inhibition [1] -7.02% | growth inhibition [2] -7.66% | viability increase [3] -2.04% | viability [4] 107% | viability [5] 98.9% | inhibition [6] 0.595% | RAM network inhibition [7] 5.7%

CCOC(=O)c1cc(-c2ccc(F)cc2)n(CC(=O)Nc2nccs2)c1C
inactive: growth inhibition [1] -11.3% | growth inhibition [2] 1.7% | viability increase [3] -5.35% | viability [4] 59% | viability [5] 62.6% | inhibition [6] 1.99% | RAM network inhibition [7] 4.55%

COc1ccccc1NC(=O)CSc1nnnn1C
inactive: growth inhibition [1] -4.16% | growth inhibition [2] -6.61% | viability increase [3] -1.03% | viability [4] 105% | viability [5] 96.4% | inhibition [6] 1.37% | RAM network inhibition [7] 3.12%

CCN(CC)S(=O)(=O)c1ccc(-c2nnco2)cc1
inactive: growth inhibition [1] -23.5% | growth inhibition [2] -16.6% | viability increase [3] -0.57% | viability [4] 100% | viability [5] 97.9% | inhibition [6] 3.09% | RAM network inhibition [7] 1.46%

CCSc1nnc(Cn2c(=O)sc3ccccc32)n1-c1ccccc1C
inactive: growth inhibition [1] -2.14% | growth inhibition [2] -4.08% | viability increase [3] -1.61% | viability [4] 93.9% | viability [5] 89.7% | inhibition [6] 1.61% | RAM network inhibition [7] 8.51%

COc1ccc(NC(=O)C2=C(C)NC(=O)NC2c2cccc(OC)c2OC)c(OC)c1 (stereo not given)
inactive: growth inhibition [1] -15.4% | growth inhibition [2] -22.3% | viability increase [3] 0.09% | viability [4] 103% | viability [5] 103% | inhibition [6] 0.405% | RAM network inhibition [7] -1.04%

COc1ccc2nc(N3CCCC(C(=O)NCCCN4CCN(C)CC4)C3)sc2c1 (stereo not given)
inactive: growth inhibition [1] -5.12% | growth inhibition [2] -11.4% | viability increase [3] -2.35% | viability [4] 96.9% | viability [5] 89.5% | inhibition [6] 1.98% | RAM network inhibition [7] 8.59%

CC(Oc1ccc(Cl)cc1Cl)C(=O)NCCCN1CCOCC1 (stereo not given)
inactive: growth inhibition [1] -8.88% | growth inhibition [2] -10.2% | viability increase [3] 0.14% | viability [4] 96% | viability [5] 95% | inhibition [6] -0.36% | RAM network inhibition [7] 0.47%

COc1ccc(-n2c3c(cc(C(=O)Nc4ccc5c(c4)C(=O)NC5=O)c2=O)C(=O)CCC3)cc1
inactive: growth inhibition [1] -7.19% | growth inhibition [2] -10.4% | viability increase [3] 0.08% | viability [4] 102% | viability [5] 102% | inhibition [6] 1.77% | RAM network inhibition [7] 3.06%
